Rows were chosen to be rich in hits. Some 3.8% of all compounds tested hit in one or more screens of this group.
KCNK9 inh: KCNK9 potassium channel inhibitors, primary screen, HEK293 cells, thallium flux. Potassium channel subfamily K member 9 (Homo sapiens), Q9NPC2. FluxOR thallium flux fluorescence; stronger effect = lower value. B-score at 10 µM. actives 1.2% (n = 310,000). AID 488922, 2010;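 active = ratio B-score over 3 SD below the library mean, with starting fluorescence within 5 SD of its mean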;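 also: negative B-score means less thallium flux so channel inhibition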
KCNQ1 pot: potentiators or activators of KCNQ1 channel, primary screen, cell-based, thallium flux, high-throughput; B-score at 10 µM; actives 0.35% (n = 310,000); AID 2648, 2010; CHO-K1 KCNQ1, thallium flux FluxOR fluorescence; stronger effect = higher value;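 active = fluorescence ratio B-score, a plate-corrected score, at least three library SD, with initial intensity B-score within 5 SD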
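System: CHO-K1 cells stably expressing KCNQ1 / Medium: assay buffer for compound exposure, DMSO matched across wells / Reagent: thallium- and potassium-containing depolarizing buffer / Compound: one concentration, matched DMSO / Incubation: 20 min compound pretreatment at room temperature / Measured by: kinetic FluxOR fluorescence, 10 s baseline plus 110 s post-stimulus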
Kir21 block: inhibitors of mouse Kir2.1 inward-rectifier potassium channel; HEK293-Kir2.1, FluxOR thallium flux fluorescence; stronger effect = lower value; B-score at 10 µM; actives 0.85% (n = 310,000);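 active = fluorescence ratio B-score at or below minus 3 SD of library scores, with starting-brightness B-score within 2 SD, cut at about -4.2 in these data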;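 also: channel flux triggered by added potassium and thallium sulfate stimulus; B-score of peak minus minimum fluorescence over baseline after thallium stimulus; more negative B-score means stronger Kir2.1 block with less thallium influx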
KCNQ1 inh: inhibitors of human KCNQ1 channel, primary screen, cell-based, thallium flux, high-throughput; CHO-K1 KCNQ1, FluxOR thallium flux fluorescence; stronger effect = higher value; B-score at 10 µM; actives 1.3% (n = 310,000); AID 2642, 2010;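 active = compounds whose thallium flux B-score, printed positive for inhibition, exceeds three library SD while starting fluorescence stays within three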;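 also: channel opened by potassium depolarization with thallium stimulus after 20 min compound exposure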
hERG rescue: hERG rescue from dofetilide block, primary screen, cell-based, CHO-hERG, FluxOR thallium flux, dofetilide IC70. Voltage-gated inwardly rectifying potassium channel KCNH2 (Homo sapiens), Q12809. dofetilide IC70 present. activation (rescue from dofetilide block), less the hit threshold, % at 10 µM. actives 0.51% (n = 310,000). AID 1511, 2009;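 active = activation above the mean of controls blocked by dofetilide plus 5 SD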;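 also: thallium influx through hERG after potassium depolarization seen as dye fluorescence rise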
KCNK3 block: human KCNK3 channel inhibitors, primary screen, CHO cells, FluxOR thallium flux, B-score; B-score at 10 µM; FluxOR fluorescence; stronger effect = lower value; actives 0.84% (n = 340,000); Potassium channel subfamily K member 3 (Homo sapiens), O14649;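 active = B-score under library mean minus 4 SD, starting fluorescence ratio at most library mean plus 5 SD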;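 also: more negative B-score means stronger inhibition of thallium flux through KCNK3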
Target sequence (O14649 whole entry, looked up): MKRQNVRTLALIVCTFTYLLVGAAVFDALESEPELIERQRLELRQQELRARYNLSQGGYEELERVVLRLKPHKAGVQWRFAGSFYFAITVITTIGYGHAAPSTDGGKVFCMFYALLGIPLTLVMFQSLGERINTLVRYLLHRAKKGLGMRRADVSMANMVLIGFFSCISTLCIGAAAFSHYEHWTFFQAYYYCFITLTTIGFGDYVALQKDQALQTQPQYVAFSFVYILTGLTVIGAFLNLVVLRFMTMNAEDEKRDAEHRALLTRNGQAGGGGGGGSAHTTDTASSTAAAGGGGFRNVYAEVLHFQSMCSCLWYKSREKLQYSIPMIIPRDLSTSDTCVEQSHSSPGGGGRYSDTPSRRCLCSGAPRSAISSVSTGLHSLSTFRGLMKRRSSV
Starred values were filed as active, the others as inactive; i = inactive; . = no result shown.

SMILES | KCNK9 inh | KCNQ1 pot | Kir21 block | KCNQ1 inh | hERG rescue | KCNK3 block
CC(C)CN(C(=O)c1cccc(S(=O)(=O)N2CCN(Cc3ccccc3)CC2)c1)C1CCS(=O)(=O)C1 (configuration not stated) | i | i | -0.7 | i | -8 | i
Cc1cc(=O)n2c(n1)NC(Nc1cccc(C)c1C)=NC2c1ccccc1 (configuration not stated) | i | i | -0.79 | i | -5 | i
CC(CN(C)Cc1ccccc1)OC(=O)c1cccs1 (configuration not stated) | i | i | -1.5 | i | 47* | i
O=C(COC(=O)C1CCC(=O)N1)Nc1ccc(Oc2ccccc2)cc1 (configuration not stated) | i | i | 0 | i | 33* | i
O=C(CN1CCC(C(O)(c2ccccc2)c2ccccc2)CC1)Nc1cc(Cl)ccc1Cl | i | i | 0 | i | -7 | i
CCc1ccccc1OCCCCN1CCCC1 | i | i | 0.02 | i | -2 | i
Cc1ccc(NC(=O)CC(N)=S)cc1 | i | i | 0.59 | i | -10 | i
C=CCn1cc(C(=O)NCCCN(CC)CC)c(=O)c2cc(S(=O)(=O)N3CCC(C)CC3)ccc21 | i | i | -0.71 | i | -3 | i
C[n+]1ccc(C(=O)N/N=C/c2ccco2)cc1 | i | i | 0.09 | i | -5 | i
Clc1cc(Br)ccc1OCCOCCOc1cccc2cccnc12 | i | i | -0.73 | i | -2 | i
O=C(NCC(c1cccs1)N1CCOCC1)c1ccccc1NS(=O)(=O)c1ccc(Cl)c([N+](=O)[O-])c1 (configuration not stated) | i | i | 0.5 | 13* | -13 | i
CCCCOc1ccc(C(=O)NCC(=O)NC(C)CCc2ccccc2)cc1 (configuration not stated) | i | i | 0.51 | i | -2 | i
O=C(Nc1ccccc1Cl)c1cc2ccccc2o/c1=N\O | i | i | 1.3 | i | -11 | i
CCc1cccc(CC)c1C(O)c1cccnc1 (configuration not stated) | i | i | -4.6* | i | -6 | i
CC(NC(=O)COC(=O)c1cccs1)c1ccccc1 (configuration not stated) | i | i | 1.1 | i | -1 | i
CN(C(=O)c1cccc(COc2ccc(Cl)cc2Cl)c1)c1ccccc1 | i | i | -6* | i | -12 | i
O=C(Nc1nc(=S)ss1)c1ccc(Cl)cc1Cl | i | 15* | -2.7 | i | 41* | i
CCCCC#Cc1cncc(C(=O)N/N=C/c2cccc(OC)c2)c1 | i | i | -0.97 | i | -16 | i
Cc1sc2nc[nH]c(=S)c2c1-c1ccccc1 | i | 12* | -0.17 | i | 20* | i
CCC(NC(=S)NC1CCCCC1)c1ccc(C(C)C)cc1 (configuration not stated) | i | i | 0.88 | 10* | -9 | i
CCOc1ncccc1C(=O)OCC(=O)Nc1ccc(C(C)C)cc1 | i | i | -1.5 | i | -13 | i
COc1cc(C)nc(NC(=S)N(C)C(=O)c2ccccc2)n1 | i | i | -0.19 | i | -10 | i
CC(=O)Nc1ccc(NC(=O)c2c(C)noc2C)cc1 | i | i | 1.2 | i | -12 | i
COCCCN1CCN(C2Cc3ccccc3Sc3ccc(Cl)cc32)CC1 (configuration not stated) | i | i | -2.3 | i | -26 | i
O=C1C(=O)N(CCN2CCOCC2)C(c2cccnc2)/C1=C(/O)c1ccc(Cl)cc1 (configuration not stated) | i | i | 1 | i | 5.5* | i
CCOC(=O)/C(=C/c1ccc(OC(=O)c2ccncc2)cc1)C(C)=O | i | i | -1 | i | -14 | i
COC(=O)CNC(c1ccccc1Cl)c1cc(Br)ccc1NS(=O)(=O)c1ccc(C)cc1 (configuration not stated) | -6.8* | i | -1.8 | i | -13 | i

Assay outcomes deposited in PubChem by Johns Hopkins Ion Channel Center.
